Reference: the M2OR odorant receptor database

Columns and labels:
Settings in all cases: stereoisomer not certain
UniProt Q8VGZ2 = molecular target: T1, UniProt Q8VGZ2
T1 sequence (whole entry): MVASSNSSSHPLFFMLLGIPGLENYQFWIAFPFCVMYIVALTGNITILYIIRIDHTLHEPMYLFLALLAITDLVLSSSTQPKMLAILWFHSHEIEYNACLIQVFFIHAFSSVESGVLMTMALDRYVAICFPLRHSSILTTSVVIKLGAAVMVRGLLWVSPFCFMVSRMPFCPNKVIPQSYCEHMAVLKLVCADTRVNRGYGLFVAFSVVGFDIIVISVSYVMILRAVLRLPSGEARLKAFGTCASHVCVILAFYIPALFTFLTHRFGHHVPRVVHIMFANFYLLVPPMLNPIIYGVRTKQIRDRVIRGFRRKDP
How it was run: (§1)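 Values were gathered from published papers (main text and supplementary material), with extra details requested from the original authors when needed, and checked for typos and inconsistencies. Each receptor–molecule pair is called responsive (active) if the original authors judged the measured signal statistically different from baseline, and non-responsive (inactive) otherwise. Assay methods varied by source, often transient mammalian cell-line luciferase assays. Recorded details include cell line, G-protein, co-transfected protein and tags.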

UniProt Q8VGZ7 = molecular target: T2, UniProt Q8VGZ7
T2 sequence (whole entry): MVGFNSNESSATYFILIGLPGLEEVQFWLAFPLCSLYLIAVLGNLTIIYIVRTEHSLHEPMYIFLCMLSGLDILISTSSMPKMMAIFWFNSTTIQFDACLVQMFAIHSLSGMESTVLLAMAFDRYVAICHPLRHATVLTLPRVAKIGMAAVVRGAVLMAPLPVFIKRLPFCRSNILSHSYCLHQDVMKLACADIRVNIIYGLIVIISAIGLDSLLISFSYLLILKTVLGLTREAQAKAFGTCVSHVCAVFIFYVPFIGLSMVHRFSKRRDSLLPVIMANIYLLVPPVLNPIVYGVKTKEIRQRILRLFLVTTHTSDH
How it was run: as §1

UniProt Q8VH16 = molecular target: T3, UniProt Q8VH16
T3 sequence (whole entry): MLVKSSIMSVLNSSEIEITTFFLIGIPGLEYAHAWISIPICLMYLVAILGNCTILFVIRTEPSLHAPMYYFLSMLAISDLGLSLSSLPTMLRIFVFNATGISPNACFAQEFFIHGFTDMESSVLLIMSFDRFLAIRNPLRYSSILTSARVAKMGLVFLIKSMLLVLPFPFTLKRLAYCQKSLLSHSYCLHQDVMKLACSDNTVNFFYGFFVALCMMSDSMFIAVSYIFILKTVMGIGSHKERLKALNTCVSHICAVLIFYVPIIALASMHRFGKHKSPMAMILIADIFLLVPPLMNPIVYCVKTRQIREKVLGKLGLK
How it was run: as §1

UniProt Q8VH20 = molecular target: T4, UniProt Q8VH20
T4 sequence (whole entry): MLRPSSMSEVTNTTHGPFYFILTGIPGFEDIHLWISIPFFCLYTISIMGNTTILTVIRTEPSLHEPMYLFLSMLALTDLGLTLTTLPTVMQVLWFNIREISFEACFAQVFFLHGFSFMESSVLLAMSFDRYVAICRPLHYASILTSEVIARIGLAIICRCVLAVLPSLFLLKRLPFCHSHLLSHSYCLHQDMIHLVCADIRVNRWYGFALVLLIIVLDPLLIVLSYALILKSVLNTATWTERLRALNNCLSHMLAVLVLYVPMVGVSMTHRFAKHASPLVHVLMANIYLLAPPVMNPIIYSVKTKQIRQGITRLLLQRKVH
How it was run: as §1

UniProt Q8VH21 = molecular target: T5, UniProt Q8VH21
T5 sequence (whole entry): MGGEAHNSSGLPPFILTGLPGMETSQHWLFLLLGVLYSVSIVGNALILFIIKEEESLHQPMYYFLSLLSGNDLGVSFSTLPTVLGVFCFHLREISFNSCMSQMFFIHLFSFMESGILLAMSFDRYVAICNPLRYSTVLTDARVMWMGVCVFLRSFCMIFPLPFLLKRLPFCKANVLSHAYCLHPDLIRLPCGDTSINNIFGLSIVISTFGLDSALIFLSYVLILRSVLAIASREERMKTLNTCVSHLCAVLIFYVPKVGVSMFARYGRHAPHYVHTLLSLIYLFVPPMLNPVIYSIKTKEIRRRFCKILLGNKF
How it was run: as §1

UniProt Q8VH18 = molecular target: T6, UniProt Q8VH18
T6 sequence (whole entry): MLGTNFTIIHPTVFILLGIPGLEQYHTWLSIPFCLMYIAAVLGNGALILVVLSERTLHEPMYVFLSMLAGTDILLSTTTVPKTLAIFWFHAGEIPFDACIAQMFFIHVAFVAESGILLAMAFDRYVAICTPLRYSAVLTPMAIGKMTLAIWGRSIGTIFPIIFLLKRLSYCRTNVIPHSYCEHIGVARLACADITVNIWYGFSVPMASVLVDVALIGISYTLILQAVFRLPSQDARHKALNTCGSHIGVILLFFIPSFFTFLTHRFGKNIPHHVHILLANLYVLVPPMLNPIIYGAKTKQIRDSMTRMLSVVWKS
How it was run: as §1

Measured: odorant receptor agonist call

CC(=O)OCCc1ccccc1
inactive: UniProt Q8VGZ2 | UniProt Q8VGZ7 | UniProt Q8VH16 | UniProt Q8VH20 | UniProt Q8VH21

CCCCCC(=Cc1ccccc1)C(OC)OC
inactive: UniProt Q8VGZ2 | UniProt Q8VGZ7 | UniProt Q8VH16 | UniProt Q8VH20 | UniProt Q8VH21

C=C(C)C1CC=C(C)CC1 (stereo unspecified)
inactive: UniProt Q8VGZ2 | UniProt Q8VGZ7 | UniProt Q8VH16 | UniProt Q8VH20 | UniProt Q8VH21

C=CC(=C)CCC=C(C)C
inactive: UniProt Q8VGZ2 | UniProt Q8VGZ7 | UniProt Q8VH16 | UniProt Q8VH20 | UniProt Q8VH21

CC=CC(=O)C1=C(C)CCCC1(C)C
inactive: UniProt Q8VGZ2 | UniProt Q8VGZ7 | UniProt Q8VH16 | UniProt Q8VH20 | UniProt Q8VH21

CC=Cc1ccc(OC)cc1
inactive: UniProt Q8VGZ2 | UniProt Q8VGZ7 | UniProt Q8VH16 | UniProt Q8VH20 | UniProt Q8VH21

CCC=CCCC=CC=O
inactive: UniProt Q8VGZ2 | UniProt Q8VGZ7 | UniProt Q8VH16 | UniProt Q8VH20 | UniProt Q8VH21

Cc1c(C)c(C)c(C=O)c(C)c1C
inactive: UniProt Q8VGZ2 | UniProt Q8VGZ7 | UniProt Q8VH16 | UniProt Q8VH20 | UniProt Q8VH21

CCc1occc(=O)c1O
inactive: UniProt Q8VGZ2 | UniProt Q8VGZ7 | UniProt Q8VH16 | UniProt Q8VH20 | UniProt Q8VH21

CCCCCC(C=O)=Cc1ccccc1
inactive: UniProt Q8VGZ2 | UniProt Q8VGZ7 | UniProt Q8VH16 | UniProt Q8VH20 | UniProt Q8VH21

OCC=Cc1ccccc1
inactive: UniProt Q8VGZ2 | UniProt Q8VGZ7 | UniProt Q8VH16 | UniProt Q8VH20 | UniProt Q8VH21

C=CC(=C)CCC=C(C)CCC=C(C)C
inactive: UniProt Q8VGZ2 | UniProt Q8VGZ7 | UniProt Q8VH16 | UniProt Q8VH20 | UniProt Q8VH21

CCCCCC(C)O (stereo unspecified)
inactive: UniProt Q8VGZ2 | UniProt Q8VGZ7 | UniProt Q8VH16 | UniProt Q8VH20 | UniProt Q8VH21

CCCCCCCCOC=O
inactive: UniProt Q8VGZ2 | UniProt Q8VGZ7 | UniProt Q8VH16 | UniProt Q8VH20 | UniProt Q8VH21

CC(C)=CCCC(C)=CCOC(=O)C(C)C
inactive: UniProt Q8VGZ2 | UniProt Q8VGZ7 | UniProt Q8VH16 | UniProt Q8VH20 | UniProt Q8VH21

CC(=O)C1(C)CC2=C(CCCC2(C)C)CC1C (stereo unspecified)
inactive: UniProt Q8VGZ2 | UniProt Q8VGZ7 | UniProt Q8VH16 | UniProt Q8VH20 | UniProt Q8VH21

Cc1ccc2c(c1)OCC(=O)CO2
inactive: UniProt Q8VGZ2 | UniProt Q8VGZ7 | UniProt Q8VH16 | UniProt Q8VH20 | UniProt Q8VH21

CCc1nccnc1CC
inactive: UniProt Q8VGZ2 | UniProt Q8VGZ7 | UniProt Q8VH16 | UniProt Q8VH20 | UniProt Q8VH21

CC1(C)CC(=O)CC(=O)C1
inactive: UniProt Q8VGZ2 | UniProt Q8VGZ7 | UniProt Q8VH16 | UniProt Q8VH20 | UniProt Q8VH21

C=C(CC)CCCC(C)(C)O
inactive: UniProt Q8VGZ2 | UniProt Q8VGZ7 | UniProt Q8VH16 | UniProt Q8VH20 | UniProt Q8VH21

CCCCCOC(=O)CCC
inactive: UniProt Q8VGZ2 | UniProt Q8VGZ7 | UniProt Q8VH16 | UniProt Q8VH20 | UniProt Q8VH21

C=C1C2CCC(C2)C1(C)C (stereo unspecified)
inactive: UniProt Q8VGZ2 | UniProt Q8VGZ7 | UniProt Q8VH16 | UniProt Q8VH20 | UniProt Q8VH21

CC(C)=C1CCC(C)CC1=O (stereo unspecified)
inactive: UniProt Q8VGZ2 | UniProt Q8VGZ7 | UniProt Q8VH16 | UniProt Q8VH20 | UniProt Q8VH21

OCCCCCCCCCO
inactive: UniProt Q8VGZ2 | UniProt Q8VGZ7 | UniProt Q8VH16 | UniProt Q8VH20 | UniProt Q8VH21

Cc1ccc(C(C)C)cc1
inactive: UniProt Q8VGZ2 | UniProt Q8VGZ7 | UniProt Q8VH16 | UniProt Q8VH20 | UniProt Q8VH21

CC(=O)C=CC1=C(C)CCCC1(C)C
inactive: UniProt Q8VGZ2 | UniProt Q8VGZ7 | UniProt Q8VH16 | UniProt Q8VH20 | UniProt Q8VH21

c1ccc2ncccc2c1
inactive: UniProt Q8VGZ2 | UniProt Q8VGZ7 | UniProt Q8VH16 | UniProt Q8VH20 | UniProt Q8VH21

CCCCCCC(C)O (stereo unspecified)
inactive: UniProt Q8VGZ2 | UniProt Q8VGZ7 | UniProt Q8VH16 | UniProt Q8VH20 | UniProt Q8VH21

CCCCCCCOC(=O)C(C)C
inactive: UniProt Q8VGZ2 | UniProt Q8VGZ7 | UniProt Q8VH16 | UniProt Q8VH20 | UniProt Q8VH21

CCc1ncc(C)nc1CC
inactive: UniProt Q8VGZ2 | UniProt Q8VGZ7 | UniProt Q8VH16 | UniProt Q8VH20 | UniProt Q8VH21

C1CCOC1
inactive: UniProt Q8VGZ2 | UniProt Q8VGZ7 | UniProt Q8VH16 | UniProt Q8VH20 | UniProt Q8VH21

CCN(CC)CC
inactive: UniProt Q8VGZ2 | UniProt Q8VGZ7 | UniProt Q8VH16 | UniProt Q8VH20 | UniProt Q8VH21

CCCCOC(=O)CCC
inactive: UniProt Q8VH18
